Measurements gathered from unrelated publications.
Compare with care: the assays were run in different laboratories.
Target: Aurora kinase A (AURKA, Homo sapiens, UniProt O14965)
One construct used (O14965 1-403): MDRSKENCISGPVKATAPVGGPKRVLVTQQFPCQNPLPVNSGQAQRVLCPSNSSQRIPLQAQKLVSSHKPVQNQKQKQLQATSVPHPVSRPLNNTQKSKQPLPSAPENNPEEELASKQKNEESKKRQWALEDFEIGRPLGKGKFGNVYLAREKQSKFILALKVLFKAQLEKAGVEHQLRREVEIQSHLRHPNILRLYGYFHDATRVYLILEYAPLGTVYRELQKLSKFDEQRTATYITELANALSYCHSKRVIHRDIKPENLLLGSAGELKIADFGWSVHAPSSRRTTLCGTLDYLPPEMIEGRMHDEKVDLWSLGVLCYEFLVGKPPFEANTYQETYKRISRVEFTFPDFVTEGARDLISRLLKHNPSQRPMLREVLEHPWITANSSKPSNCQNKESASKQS

Compound | test | test system | conditions | quantity | result
Cc1sc(C(=O)NC2COC2)cc1-n1cc(NC(=O)Nc2c(F)cccc2Cl)cn1 | enzyme activity, inhibitor |  | 10 µM | remaining activity | 88.4%
Cc1ccc(Nc2nccc(N(C)c3ccc4c(C)n(C)nc4c3)n2)cc1S(N)(=O)=O | enzyme activity, inhibitor |  | 10 µM | inhibition | 99%
O=C(Nc1cnn(-c2csc(C(=O)NC3COC3)c2)c1)Nc1c(F)cccc1Cl | enzyme activity, inhibitor |  | 5 µM | remaining activity | 83.1%
Cc1ccc(NC(=O)c2ccc(C)c(C(F)(F)F)c2)cc1C#Cc1nn(C2CCC(O)CC2)c2ncnc(N)c12 (centres unmarked) | cell-free assay |  | 10 µM | remaining signal | 64%
CC(C)(O)c1cncc(-c2nc3ccc(F)cc3n2C2CC2)c1 | cell-free assay, competition with immobilised ligand |  | 1 µM | remaining binding | 94%
CCCOc1ccc(OC)c(F)c1C(=O)c1ccc(C(=O)N[C@@H]2CNC[C@H]2NC(=O)c2ccc3[nH]ncc3c2)cc1 | enzyme activity, inhibitor |  | 10 µM | remaining activity | 33%
CNC(=O)c1cc(Oc2ccc(NC(=O)Nc3ccc(Cl)c(C(F)(F)F)c3)cc2)ccn1 | enzyme activity, inhibitor |  | 10 µM | inhibition | 86%
Cc1nc(Cc2cccc(C(F)(F)F)c2)sc1-c1ccc(C(N)=O)nc1 | cell-free assay, competition with immobilised ligand |  | 1 µM | remaining binding | 100%
CC(C)(C)c1nc(-c2cccc(NS(=O)(=O)c3c(F)cccc3F)c2F)c(-c2ccnc(N)n2)s1 | enzyme activity, inhibitor, radiometric |  | 1 µM | remaining activity | 102%
CC1=C(C#N)C(c2ccc3c(c2)c(NC(=O)c2ccccc2C)nn3C)C(C#N)=C(C)N1 | cell-free assay, competition with immobilised ligand |  | 1 µM | remaining binding | 61%
C[C@@H]1CCN(C(=O)CC#N)C[C@@H]1N(C)c1ncnc2[nH]ccc12 | cell-free assay, inhibitor |  | 0.5 µM | remaining signal | 84.1%
CC/C(=N\NC(=O)NCc1cccc(O)c1)c1ccc(O)c(C)c1O | enzyme activity, inhibitor |  | 0.1 µM | inhibition | 5.9%
CCC(=N\O)/C(C)=C/c1ccc(F)cc1 | cell-free assay, competition with immobilised ligand |  | 1 µM | remaining binding | 100%
N#CCCc1ccc2c(c1)-c1[nH]c3ccc([N+](=O)[O-])cc3c1CC(=O)N2 | cell-free assay |  | 0.5 µM | remaining signal | 78.7%
Cc1ccc(C(=O)Nc2ccc(CN3CCN(C)CC3)c(C(F)(F)F)c2)cc1C#Cc1cnc2cccnn12 | enzyme activity, inhibitor |  | 23.5 nM | remaining activity | 97%
O=C(CSc1nc2nccnc2c(=O)n1CCc1ccccc1)Nc1nccs1 | enzyme activity, inhibitor |  | 10 µM | inhibition | 1%

Compound | test | test system | conditions | quantity | result
O=C1NC(=O)c2cc(Nc3ccc(F)cc3)c(Nc3ccc(F)cc3)cc21 | cell-free assay |  | 0.5 µM | remaining signal | 92.7%
CN1CC(Oc2cnc(C#N)cc2-c2ccn3nc(NC(=O)C4CC4)cc3c2)C1 | enzyme activity, inhibitor |  | 1 µM | inhibition | 6%
COc1cc(Cl)c(C(=O)N[C@@H](CN[C@H]2CC[C@@H](N)CC2)Cc2ccc(C#N)cc2)cc1-c1ccc(CN[C@H](C)c2ccc(C)cc2)o1 | enzyme activity, inhibitor |  | 1 µM | remaining activity | 98%
N#CC1(c2ccccn2)CCN(Cc2cc(C(=O)N3CCCC3)c(=O)n3ccccc23)CC1 | cell-free assay, competition with immobilised ligand |  | 1 µM | remaining binding | 90%
CCN(CC)CCNC(=O)c1c(C)[nH]c(/C=C2\C(=O)Nc3ccc(F)cc32)c1C | enzyme activity, inhibitor |  | 1 µM | remaining activity | 43%
CCN(CC)CCNC(=O)c1c(C)[nH]c(/C=C2\C(=O)Nc3ccc(F)cc32)c1C | enzyme activity, inhibitor |  | 10 µM | inhibition | 84%
CS(=O)(=O)N1CCCC(NC(=O)[C@H](CCC2CCCCC2)NC(=O)c2ccc(CNC(=O)c3cnc4ccccn34)cc2)C1 (some centres unmarked) | cell-free assay, competition with immobilised ligand |  | 0.1 µM | remaining binding | 100%
Cc1[nH]c(/C=C2\C(=O)Nc3ccc(F)cc32)c(C)c1C(=O)N[C@H]1CCN(C(=O)N(C)C)C1 | enzyme activity, inhibitor |  | 0.1 µM | remaining activity | 82%
COc1cc2ncnc(Nc3ccc(Oc4ccccc4)c(C)c3C)c2cc1OC | enzyme activity, inhibitor |  | 1 µM | inhibition | 13%
COc1cc(Nc2cnc(C#N)c(O[C@H](C)CN(C)C)n2)ncc1-c1cnn(C)c1 | enzyme activity, inhibitor, radiometric |  | 1 µM | remaining activity | 84%
Cc1c(NC(=O)c2cc(C(N)=O)nc3cc(F)ccc23)c(C(F)(F)F)nn1Cc1ccc(C#N)cc1 | cell-free assay, competition with immobilised ligand |  | 1 µM | remaining binding | 89%
COc1cc2nccc(Oc3ccc(NC(=O)c4c5n(n(-c6ccc(F)cc6)c4=O)CCCC5)cc3)c2cc1OC | enzyme activity, inhibitor |  | 0.1 µM | inhibition | -3%
CN(c1ccnc(CNc2nc(Nc3ccc4c(c3)CC(=O)N4)ncc2C(F)(F)F)n1)S(C)(=O)=O | cell-free assay, competition with immobilised ligand |  | 1 µM | remaining binding | 14%
COc1cc(/C=C/C(=O)CC(=O)/C=C/c2ccc(O)c(OC)c2)ccc1O | enzyme activity, inhibitor |  | 1 µM | activity vs control | 85%
CNc1cc(Oc2cc(C(=O)Nc3cc(N4CCN(C)CC4)cc(C(F)(F)F)c3)ccc2C)ncn1 | target engagement in cells, inhibitor, chemoproteomics | Huh-7 | 1 µM | inhibition | -45.4%
FC(F)c1nc2ccccc2n1-c1nc(N2CCOCC2)nc(N2CCOCC2)n1 | enzyme activity, inhibitor |  | 10 µM | remaining activity | 99%
